# Screening data as filed in PubChem BioAssay.
# NTR1 ag: activates human neurotensin receptor 1; activation, % at 20 µM; P30989; NTR1-U2OS beta-arrestin-GFP spot imaging, agonist mode; 0.17% of 330,000 active;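 active means activation at or above 40% of the spot to cytoplasm intensity ratio, with at least 20 cells analyzed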;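 further: 0% = DMSO without peptide and 100% = 100 nM NTR1 peptide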
# Target sequence (P30989 whole entry, looked up): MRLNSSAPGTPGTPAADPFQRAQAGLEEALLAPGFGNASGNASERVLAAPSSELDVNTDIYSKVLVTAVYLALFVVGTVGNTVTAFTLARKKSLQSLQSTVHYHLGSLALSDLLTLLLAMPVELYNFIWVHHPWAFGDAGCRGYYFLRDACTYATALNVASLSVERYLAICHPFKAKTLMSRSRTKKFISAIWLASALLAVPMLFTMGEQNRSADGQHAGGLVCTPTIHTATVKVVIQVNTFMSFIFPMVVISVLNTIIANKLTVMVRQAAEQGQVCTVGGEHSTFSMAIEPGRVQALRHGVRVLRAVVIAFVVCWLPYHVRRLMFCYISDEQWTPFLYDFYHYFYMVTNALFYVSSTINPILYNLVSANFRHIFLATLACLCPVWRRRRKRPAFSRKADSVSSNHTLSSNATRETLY
# MC4R antagonist: antagonists of human melanocortin 4 receptor (MC4R); P32245; MC4R-expressing cells, MTII-stimulated cAMP, LANCE TR-FRET; inhibition, % at 6.5 µM; 0.48% of 360,000 active;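 active means inhibition above its plate's cutoff, the mean of tested wells on that plate plus 3 SD, cut at about 29% in these data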;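 further: 0% = Melanotan II alone and 100% = Melanotan II plus saturating MCL0020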
#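 Test system: U2OS cells stably expressing human melanocortin 4 receptor (MC4R); also added: Melanotan II challenge; compound: 6.5 µM single dose; timing: 30-min compound preincubation, 1-h Melanotan II challenge, 1-h detection, room temperature; signal: Eu-cAMP/anti-cAMP TR-FRET, emission 671 nm; repeats: one well per compound, no replicates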
# m5-HT2A agonist: activates the mouse 5-HT2A serotonin receptor | P35363 | CHO-K1 mHTR2A beta-arrestin complementation, luminescence; percent of 30 µM serotonin response | activation, % at 7.6 µM | 0.66% of 360,000 active | AID 624169;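 active means activation above a run cutoff, the mean activation of all tested compounds plus 3 SD, cut at about 14% in these data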;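 further: 0% = plate median of compound wells and 100% = 30 µM serotonin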
# MC4R barr agon: activates human MC4R beta-arrestin recruitment; AID 540308; activation, % at 8.9 µM; 0.98% of 360,000 active; U2OS MC4R beta-arrestin complementation, luminescence; percent of melanotan II response, DMSO zero; P32245;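 active means activation above a per-plate cutoff, the mean activation of sample wells on that plate plus 3 SD, cut at about 8% in these data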
# PREPL inhibitor: human PREPL enzyme inhibition. recombinant PREPL, fluorescence polarization activity-based probe. inhibition, % at 5.96 µM. 0.68% of 320,000 active; in the data active means inhibition above about 43%;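 further: 0% = enzyme with DMSO and 100% = wells lacking enzyme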
# Lipid droplet: modulators of hepatic lipid droplet formation. 0.4% of 240,000 active. AML12 mouse hepatocytes, oleate lipid droplets, BODIPY imaging. inhibition, % at 6.5 µM. AID 1656;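 active means lipid droplet intensity inhibited by at least 50%, with more than 500 cells counted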
#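 Material – AML12 mouse liver cells · Also added – oleate loading, 100 µM · Compound dosing – 6.5 µM single-point dosing · Times – overnight treatment with compound plus oleate · Measured by – fluorescence imaging, 20x objective, two fields per well · Read-out – percent inhibition of filter-corrected integrated lipid droplet intensity per well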
# Hep lipid conf: hepatic lipid droplet formation inhibition, confirmed. AML12 mouse hepatocytes, BODIPY lipid droplet imaging; droplets induced with 100 µM oleic acid. shares compounds with Lipid droplet. inhibition, % at 5.2 µM. 65% of 870 active;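 active means inhibition of lipid droplet metric at least 50%, with more than 300 cells in each of four replicates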;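 further: plate controls were DMSO with oleic acid for no effect and 5 µM Triacsin-C for full effect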
# AML12 cytotox: counter-screen for cytotoxicity in AML12 mouse hepatocytes; 3% of 870 active; z-score at 5 µM; shares compounds with Lipid droplet; DAPI nuclear morphology cytotoxicity imaging; hits give high values; cells fed 100 µM oleate overnight; AID 463200; in the data active means z-score above about 6.3;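 further: compound exposure lasted overnight at 37 °C before fixation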
# AML12 tox ATP: confirmation of cytotoxicity in AML12 mouse hepatocytes | AID 463219 | AML12 mouse hepatocyte viability, ATP luminescence; cells loaded with 100 µM oleic acid | shares compounds with Lipid droplet | 530 tested, under 10 active | cytotoxicity, % at 50 µM;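 active means cytotoxicity above 50% in each of four replicates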;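 further: compound exposure lasted overnight at 37 °C before the ATP read; 0% = DMSO-treated cells and 100% = wells with no cells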
# Numbers without * were called inactive; . = no result shown. This is a sample that favours compounds with a hit; in the whole collection about 2.7% have one here.
SMILES,NTR1 ag,MC4R antagonist,m5-HT2A agonist,MC4R barr agon,PREPL inhibitor,Lipid droplet,Hep lipid conf,AML12 cytotox,others
CCC(NC(=O)c1cc(COc2cncc(Cl)c2)on1)c1ccncc1 (configuration not stated),-1,4,-1,-1,-2,65*,11,-0.58,
O=C(Nc1ccc(Cl)c(Cl)c1)N1N=CCC1c1ccccc1 (configuration not stated),7,13,1,-1,.,-6,.,.,
O=C(N/N=C/c1ccc(OCc2ccccc2)cc1)c1ccco1,2,0,-6,0,10,2,.,.,
Cc1ccccc1NC(=O)C1CCCN1S(=O)(=O)c1ccccc1C(F)(F)F (configuration not stated),1,3,1,1,11,.,.,.,
Cc1ccc(/C=N/Nc2ccnc3cc(Cl)ccc23)c(C)c1,7,8,-2,4,19,26,.,.,
O=S(=O)(NCCc1ccc(F)cc1)c1cc(C(F)(F)F)ccc1Br,.,3,3,5,.,.,.,.,
CCOc1ccc(CCNC(=O)CCS(=O)(=O)c2ccc(OC)cc2)cc1OCC,-2,6,5,1,20,84*,97*,-0.44,AML12 tox ATP=10
Cc1ccccc1OCC(=O)NCCCNC(=O)c1ccccn1,-2,15,-7,2,-4,93*,10,-0.46,
CCOc1ccc(C(=O)C[n+]2ccccc2C)cc1,-2,16,-1,0,-5,-6,.,.,
N#C/C(=C\c1ccc(C(=O)O)cc1)c1ccccn1,-1,-6,-1,-2,0,1,.,.,
COc1ccc(-c2cc(NC(C)=O)c3ncc(-c4ccccc4)n3c2)cc1OC,.,-4,6,5,.,.,.,.,
O=[N+]([O-])c1cc(Cl)ccc1NCCNc1ncc(C(F)(F)F)cc1Cl,5,2,-2,-2,2,52*,44,0.6,
COc1ccc(-c2cc3c(=O)n(CC(=O)NCc4ccc(C)cc4)ncn3n2)cc1,-2,6,5,9.1*,-15,-27,.,.,
Cc1ccc(CNC(=O)CCCc2c[nH]c3ccccc23)cc1,0,4,4,1,-13,71*,74*,0.041,AML12 tox ATP=8
CCOc1ccc(NS(=O)(=O)c2ccc(C(=O)N(CC)CC(=O)NCc3cccs3)cc2)cc1,0,4,0,-2,7,78*,98*,-0.11,AML12 tox ATP=20
O=S(=O)(c1cccc2cccnc12)N1CCN(c2ccc(F)cc2)CC1,-1,9,-5,-2,-11,-3,.,.,
CCOC(=O)N1CCN(C(=O)C2CC(=O)N(c3ccc(C)cc3)C2)CC1 (configuration not stated),0,11,-3,-1,3,.,.,.,
Cc1ccccc1N=C/C=C1/C=C(c2ccccc2)OC(C)(C)O1,4,-3,4,2,8,0,.,.,
Cc1cccc(NC(=O)[C@H](C)NC(=O)[C@@H]2Cc3ccccc3CN2C(=O)OC(C)(C)C)c1,2,0,-16,-1,-1,62*,100*,0.47,AML12 tox ATP=12
CCCCNC(=O)c1ccc2c(c1)N(C)C(=O)c1ccccc1S2,-1,7,-7,0,2,78*,71*,0.54,AML12 tox ATP=13
CCCOC(=O)c1ccc(NC(=O)CCOc2ccccc2)cc1,0,3,-5,4,-10,52*,104*,-0.16,AML12 tox ATP=14
CCOC(=O)C1CCCN(C(=O)Cc2ccc(OC)c(OC)c2)CC1 (configuration not stated),.,-5,9,1,.,.,.,.,
CS(=O)(=O)Cc1ccc(C(=O)NC2CCSc3ccccc32)cc1 (configuration not stated),1,21,-1,-2,1,-8,.,.,
O=C(N/N=C/c1cn(-c2ccccc2)nc1-c1cc2ccccc2o1)c1ccccc1Br,0,0,0,0,-21,102*,105*,1.1,AML12 tox ATP=15
CCN(CC)c1ccc(/C=C2\CCC(/C=C(/C#N)C(=O)Nc3ccccc3F)=C2N2CCOCC2)cc1,.,-4,-1,-1,.,.,.,.,
SMILES,NTR1 ag,MC4R antagonist,m5-HT2A agonist,MC4R barr agon,PREPL inhibitor,Lipid droplet,Hep lipid conf,AML12 cytotox,others
CC(C)(C)c1ccc(-c2nnc(SCC(=O)Nc3sc4c(c3C#N)CCCC4)o2)cc1,9,6,-2,0,2,58*,2,-1.3,
O=C(CSc1nc2ccccc2c(=O)n1CCCN1CCOCC1)Nc1ccc(F)c(Cl)c1,1,0,-9,1,11,.,.,.,
CCOc1ccccc1/C=N/NC(=O)c1nnn(-c2nonc2N)c1CN1CCCC1,1,3,-1,-2,5,6,.,.,
CC(C)c1ccccc1-n1c(SCC(=O)c2ccc3c(c2)NC(=O)CO3)nc2ccccc2c1=O,5,18,4,-1,-1,54*,59,-1.3,AML12 tox ATP=3
CCOc1ccc(CN(C)C(=O)CNC(=O)c2ccc3ccccc3c2)cc1OC,0,-3,-7,-2,13,88*,107*,-0.23,AML12 tox ATP=21
Cc1nn(Cc2c(Cl)cccc2Cl)c(Cl)c1/C=C/C(=O)OCC(=O)NCC(F)(F)F,0,-4,-3,-2,-2,8,.,.,
CN(C)c1ccc(N=Nc2ccccc2Br)cc1,3,0,-5,-2,6,67*,113*,0.039,AML12 tox ATP=81*
CCCSC(=O)N(CC)CC(=O)Nc1c(CC)cccc1CC,-1,5,0,-1,3,64*,90*,-0.2,AML12 tox ATP=16
COc1ccc(CN2CC(C(=O)NCCCN3CCCCC3)CC2=O)cc1 (configuration not stated),-2,17,6,2,2,-3,.,.,
CCCC1(c2ccccc2)NC(=O)N(CC(=O)N(C)Cc2c(F)cccc2Cl)C1=O (configuration not stated),-1,12,-4,-1,-16,37,.,.,
CCCCOc1cc(C(=O)NCCN(CC)CC)c2ccccc2n1,-1,11,-9,-1,-45,-10,.,.,
CC(=O)C1=C(O)C(=O)N(C)C1c1ccccc1[N+](=O)[O-] (configuration not stated),1,-6,-2,0,2,2,.,.,
O=C(CCNC(=O)C1CCN(S(=O)(=O)c2ccccc2)CC1)NCCc1cccc(F)c1,1,2,0,-2,19,54*,27,-0.15,
CCCCCCn1c(N2CCN(c3ccccc3)CC2)nc2c1c(=O)[nH]c(=O)n2C,22,9,-3,4,41,58*,93*,-1.2,AML12 tox ATP=-11
Cc1cc(F)ccc1C(O)c1ncc(-c2cccc(OCc3ccccc3)c2)[nH]1 (configuration not stated),.,12,-2,0,.,.,.,.,
CN(c1ccccc1)S(=O)(=O)c1cc(C(=O)NCCCn2ccnc2)ccc1Cl,-2,-6,-1,0,-1,.,.,.,
